In publication PMC10769797 (The Oncologist, 2023):

Experiments:
[1] = system: patients with advanced solid tumors; assay: Phase I dose-escalation safety: adverse events; format: in vivo, human
[2] = Plasma pharmacokinetics, noncompartmental analysis; format: in vivo, human
In short: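 Oral dosing QD (part A1) or TIW (part A2). Intensive plasma samples were taken after the dose on cycle 1 days 1 and 15, for up to 24 h (A1) or 48 h (A2). Cmax, Tmax, AUC(0-Inf) and terminal half-life came from plasma concentrations by standard noncompartmental analysis, with descriptive statistics.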

CDK7 = CDK7 (Homo sapiens, UniProt P50613); assay: CDK7-target occupancy assay; format: in vivo
In short: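 Skin biopsies were taken at baseline (≤14 days pre-dose) and 6–8 h postdose on days 1 and 15; PBMCs predose day 1 and 8 h postdose days 1 and 15. Lysates were labelled with a biotinylated probe. Anti-cyclin H captured CDK7/cyclin H on MSD plates. Unbound CDK7 was read with SULFO-TAG streptavidin, total with anti-CDK7 mAb. Skin occupancy was baseline-normalised unbound/total; PBMC occupancy was unbound versus day-1 predose.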

CDK7, sequence (P50613 2-346 limits assumed): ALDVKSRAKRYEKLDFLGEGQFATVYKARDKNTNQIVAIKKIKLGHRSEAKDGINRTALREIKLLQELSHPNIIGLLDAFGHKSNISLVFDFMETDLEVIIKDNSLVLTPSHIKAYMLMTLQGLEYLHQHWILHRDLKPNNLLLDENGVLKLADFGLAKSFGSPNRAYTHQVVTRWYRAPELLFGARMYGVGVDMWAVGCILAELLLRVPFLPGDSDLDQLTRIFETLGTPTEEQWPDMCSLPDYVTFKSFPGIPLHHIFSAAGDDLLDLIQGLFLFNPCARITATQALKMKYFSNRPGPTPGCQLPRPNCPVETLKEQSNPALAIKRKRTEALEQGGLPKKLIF
CDK7, sequence (P51946 whole entry partner): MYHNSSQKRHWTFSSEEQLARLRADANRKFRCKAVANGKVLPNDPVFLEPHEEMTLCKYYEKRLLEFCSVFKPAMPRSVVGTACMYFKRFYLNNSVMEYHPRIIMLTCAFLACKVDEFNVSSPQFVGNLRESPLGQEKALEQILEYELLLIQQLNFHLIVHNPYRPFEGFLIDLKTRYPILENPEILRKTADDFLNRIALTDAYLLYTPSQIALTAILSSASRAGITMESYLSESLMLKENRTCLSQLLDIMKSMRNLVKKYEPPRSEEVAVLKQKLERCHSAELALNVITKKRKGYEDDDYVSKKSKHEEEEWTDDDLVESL
CDK7, sequence (P51948 whole entry partner): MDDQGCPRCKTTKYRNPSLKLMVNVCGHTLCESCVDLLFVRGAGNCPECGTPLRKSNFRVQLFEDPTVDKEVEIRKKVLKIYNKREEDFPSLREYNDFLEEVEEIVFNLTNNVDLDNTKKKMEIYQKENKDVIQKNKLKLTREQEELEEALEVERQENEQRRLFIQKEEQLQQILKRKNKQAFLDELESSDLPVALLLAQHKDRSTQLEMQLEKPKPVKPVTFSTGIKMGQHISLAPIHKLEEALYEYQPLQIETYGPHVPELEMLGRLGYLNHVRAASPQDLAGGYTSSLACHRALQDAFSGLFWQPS

## Cc1cc(NC2CCN(C(=O)OC3CCN(C(=O)/C=C/CN(C)C)C3)CC2)n2ncc(C(C)C)c2n1 (stereo not shown) [LY3405105]
[1]; QD (N = 43), Any grade
  Patients with ≥1 SAE related to study treatment: 7 (16) n (%)
  Patients with ≥1 TRAE: 29 (67) n (%)
  SAE related to study treatment: Abdominal pain: 1 (2) n (%)
  SAE related to study treatment: Acute kidney injury: 1 (2) n (%)
  SAE related to study treatment: Alanine aminotransferase increase: 1 (2) n (%)
  SAE related to study treatment: Diarrhea: 2 (5) n (%)
  SAE related to study treatment: Dyspnea: 1 (2) n (%)
  SAE related to study treatment: Hypotension: 1 (2) n (%)
  SAE related to study treatment: Mucosal inflammation: 1 (2) n (%)
  SAE related to study treatment: Nausea: 1 (2) n (%)
  SAE related to study treatment: Ophthalmic herpes zoster: 1 (2) n (%)
  SAE related to study treatment: Platelet count decrease: 1 (2) n (%)
  TRAE: Abdominal pain: 6 (14) n (%)
  TRAE: Anemia: 5 (12) n (%)
  TRAE: Asthenia: 2 (5) n (%)
  TRAE: Diarrhea: 18 (42) n (%)
  TRAE: Fatigue: 8 (19) n (%)
  TRAE: Nausea: 9 (21) n (%)
  TRAE: Platelet count decrease: 6 (14) n (%)
  TRAE: Vomiting: 8 (19) n (%)
[1]; QD (N = 43), ≥Grade 3
  Patients with ≥1 SAE related to study treatment: 6 (14) n (%)
  Patients with ≥1 TRAE: 10 (23) n (%)
  SAE related to study treatment: Abdominal pain: 0 n (%)
  SAE related to study treatment: Acute kidney injury: 1 (2) n (%)
  SAE related to study treatment: Alanine aminotransferase increase: 1 (2) n (%)
  SAE related to study treatment: Diarrhea: 2 (5) n (%)
  SAE related to study treatment: Dyspnea: 1 (2) n (%)
  SAE related to study treatment: Hypotension: 0 n (%)
  SAE related to study treatment: Mucosal inflammation: 1 (2) n (%)
  SAE related to study treatment: Nausea: 1 (2) n (%)
  SAE related to study treatment: Ophthalmic herpes zoster: 1 (2) n (%)
  SAE related to study treatment: Platelet count decrease: 1 (2) n (%)
  TRAE: Abdominal pain: 0 n (%)
  TRAE: Anemia: 2 (5) n (%)
  TRAE: Asthenia: 0 n (%)
  TRAE: Diarrhea: 2 (5) n (%)
  TRAE: Fatigue: 1 (2) n (%)
  TRAE: Nausea: 1 (2) n (%)
  TRAE: Platelet count decrease: 3 (7) n (%)
  TRAE: Vomiting: 0 n (%)
[1]; QD, oral monotherapy, patients
  Maximum tolerated dose (MTD): 20 mg
  Recommended phase II dose (RP2D): 20 mg
[1]; TIW (N = 11), Any grade
  Patients with ≥1 SAE related to study treatment: 0 n (%)
  Patients with ≥1 TRAE: 6 (55) n (%)
  SAE related to study treatment: Abdominal pain: 0 n (%)
  SAE related to study treatment: Acute kidney injury: 0 n (%)
  SAE related to study treatment: Alanine aminotransferase increase: 0 n (%)
  SAE related to study treatment: Diarrhea: 0 n (%)
  SAE related to study treatment: Dyspnea: 0 n (%)
  SAE related to study treatment: Hypotension: 0 n (%)
  SAE related to study treatment: Mucosal inflammation: 0 n (%)
  SAE related to study treatment: Nausea: 0 n (%)
  SAE related to study treatment: Ophthalmic herpes zoster: 0 n (%)
  SAE related to study treatment: Platelet count decrease: 0 n (%)
  TRAE: Abdominal pain: 0 n (%)
  TRAE: Anemia: 1 (9) n (%)
  TRAE: Asthenia: 4 (36) n (%)
  TRAE: Diarrhea: 0 n (%)
  TRAE: Fatigue: 0 n (%)
  TRAE: Nausea: 1 (9) n (%)
  TRAE: Platelet count decrease: 0 n (%)
  TRAE: Vomiting: 0 n (%)
[1]; TIW (N = 11), ≥Grade 3
  Patients with ≥1 SAE related to study treatment: 0 n (%)
  Patients with ≥1 TRAE: 0 n (%)
  SAE related to study treatment: Abdominal pain: 0 n (%)
  SAE related to study treatment: Acute kidney injury: 0 n (%)
  SAE related to study treatment: Alanine aminotransferase increase: 0 n (%)
  SAE related to study treatment: Diarrhea: 0 n (%)
  SAE related to study treatment: Dyspnea: 0 n (%)
  SAE related to study treatment: Hypotension: 0 n (%)
  SAE related to study treatment: Mucosal inflammation: 0 n (%)
  SAE related to study treatment: Nausea: 0 n (%)
  SAE related to study treatment: Ophthalmic herpes zoster: 0 n (%)
  SAE related to study treatment: Platelet count decrease: 0 n (%)
  TRAE: Abdominal pain: 0 n (%)
  TRAE: Anemia: 0 n (%)
  TRAE: Asthenia: 0 n (%)
  TRAE: Diarrhea: 0 n (%)
  TRAE: Fatigue: 0 n (%)
  TRAE: Nausea: 0 n (%)
  TRAE: Platelet count decrease: 0 n (%)
  TRAE: Vomiting: 0 n (%)
[1]; Total (N = 54), Any grade
  Patients with ≥1 SAE related to study treatment: 7 (13) n (%)
  Patients with ≥1 TRAE: 35 (65) n (%)
  SAE related to study treatment: Abdominal pain: 1 (2) n (%)
  SAE related to study treatment: Acute kidney injury: 1 (2) n (%)
  SAE related to study treatment: Alanine aminotransferase increase: 1 (2) n (%)
  SAE related to study treatment: Diarrhea: 2 (4) n (%)
  SAE related to study treatment: Dyspnea: 1 (2) n (%)
  SAE related to study treatment: Hypotension: 1 (2) n (%)
  SAE related to study treatment: Mucosal inflammation: 1 (2) n (%)
  SAE related to study treatment: Nausea: 1 (2) n (%)
  SAE related to study treatment: Ophthalmic herpes zoster: 1 (2) n (%)
  SAE related to study treatment: Platelet count decrease: 1 (2) n (%)
  TRAE: Abdominal pain: 6 (11) n (%)
  TRAE: Anemia: 6 (11) n (%)
  TRAE: Asthenia: 6 (11) n (%)
  TRAE: Diarrhea: 18 (33) n (%)
  TRAE: Fatigue: 8 (15) n (%)
  TRAE: Nausea: 10 (19) n (%)
  TRAE: Platelet count decrease: 6 (11) n (%)
  TRAE: Vomiting: 8 (15) n (%)
[1]; Total (N = 54), ≥Grade 3
  Patients with ≥1 SAE related to study treatment: 6 (11) n (%)
  Patients with ≥1 TRAE: 10 (19) n (%)
  SAE related to study treatment: Abdominal pain: 0 n (%)
  SAE related to study treatment: Acute kidney injury: 1 (2) n (%)
  SAE related to study treatment: Alanine aminotransferase increase: 1 (2) n (%)
  SAE related to study treatment: Diarrhea: 2 (4) n (%)
  SAE related to study treatment: Dyspnea: 1 (2) n (%)
  SAE related to study treatment: Hypotension: 0 n (%)
  SAE related to study treatment: Mucosal inflammation: 1 (2) n (%)
  SAE related to study treatment: Nausea: 1 (2) n (%)
  SAE related to study treatment: Ophthalmic herpes zoster: 1 (2) n (%)
  SAE related to study treatment: Platelet count decrease: 1 (2) n (%)
  TRAE: Abdominal pain: 0 n (%)
  TRAE: Anemia: 2 (4) n (%)
  TRAE: Asthenia: 0 n (%)
  TRAE: Diarrhea: 2 (4) n (%)
  TRAE: Fatigue: 1 (2) n (%)
  TRAE: Nausea: 1 (2) n (%)
  TRAE: Platelet count decrease: 3 (6) n (%)
  TRAE: Vomiting: 0 n (%)
[1]; all 54 enrolled patients, all DLTs in part A1 (QD)
  Patients with dose-limiting toxicities: Seven
[1]; all patients (N = 54)
  Patients reporting at least one treatment-related adverse event (TRAE): 64.8%
[1]; part A1, 20 mg QD
  Dose-limiting toxicity: no DLT was observed
[1]; part A1, 1, 2, 4, 8, 15, or 30 mg QD
  Dose-limiting toxicity: no DLT was observed
[1]; part A1, corresponds to doses of 30 to 45 mg QD
  Start of the steady-state AUC range where DLTs were observed: approximately 1000 ng h/mL
[1]; part A2 (TIW), 2 mg, 4 mg, or 8 mg
  Dose-limiting toxicity: no DLT was observed
[2]; 1 to 45 mg QD day 1, 1 to 35 mg QD day 15, 2 to 8 mg TIW day 1 and day 15
  Dose dependence of plasma exposure: exposures increased with dose
[2]; oral dosing, assessed in the TIW group
  Geometric mean terminal elimination half-life: 15 to 19 h
[2]; oral dosing, patients
  Median time to maximum concentration: 1 to 2 h
CDK7; QD, steady state on day 15
  Dose at which near maximal CDK7-target occupancy was achieved: ≥ 15 mg
CDK7; highest observed in the trial
  CDK7-target occupancy observed: up to 90%
CDK7; part A1, skin, day 15, corresponds to doses at 15 mg QD
  Steady-state AUC above which maximum skin target occupancy occurred: approximately 500 ng h/mL
CDK7; skin and peripheral blood, day 15, ≥15 mg QD
  CDK7-target occupancy (near maximal): 75%
CDK7; ≥15 mg once daily
  CDK7 target occupancy: > 75%
